# MT stabilizer – microtubule stabilizers in HeLa cells, primary screen, imaging, high-content imaging; HeLa tubulin immunostaining HCS, 24 h; share of cells brighter than vehicle mean+2SD; % tubulin-high responders, % at 10 µM; 200,000 compounds, 0.83% hits;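 active = plate Z-score above 3 for both tubulin-high and condensed-nucleus cell shares, with cell loss under 80%, at 10 µM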;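 also: anti alpha tubulin signal scored within the nucleus-defined area of each cell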
# NPY Y1 blocker – NPY-Y1 receptor antagonists, primary screen, cell-based | Neuropeptide Y receptor type 1 (Homo sapiens), P25929 | HEK293-CNG Y1 cells, membrane potential fluorescence; NPY at EC95, then isoproterenol | inhibition, % at 3.6 µM | 200,000 compounds, 1% hits | AID 1040, 2008;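 active = inhibition above the campaign mean inhibition of all tested compounds plus 3 SD, cut at about 20% in these data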
# Target sequence (P25929 whole entry, looked up): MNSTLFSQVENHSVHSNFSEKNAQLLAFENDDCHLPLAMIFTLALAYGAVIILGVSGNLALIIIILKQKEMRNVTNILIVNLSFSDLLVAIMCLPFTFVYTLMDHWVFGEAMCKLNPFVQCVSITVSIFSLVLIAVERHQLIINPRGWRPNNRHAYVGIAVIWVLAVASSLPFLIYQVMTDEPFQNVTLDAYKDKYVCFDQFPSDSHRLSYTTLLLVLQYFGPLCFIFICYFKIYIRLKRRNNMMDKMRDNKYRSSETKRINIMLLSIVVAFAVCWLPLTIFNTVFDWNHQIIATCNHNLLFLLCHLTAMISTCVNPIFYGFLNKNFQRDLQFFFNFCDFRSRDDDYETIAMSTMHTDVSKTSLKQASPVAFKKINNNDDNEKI
#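 material = HEK293 cells with Y1 receptor plus CNG channel | also added = NPY 25 nM then isoproterenol 1 µM plus Ro 20-1724 25 µM | schedule = dye 3 h, compound 60 min room temperature, stimulation 45 min | measured by = membrane potential fluorescence | benchmarks = high control isoproterenol alone, low control NPY with isoproterenol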
# bCat nuc transl – modulators of beta-catenin nuclear translocation, primary screen, imaging, HeLa cells, immunofluorescence, high-content; nuclear translocation activity, % at 5 µM; 190,000 compounds, 0.3% hits; AID 1665, 2009;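 active = nuclear translocation activity above 50% at 5 µM, with a well cell count of 50 or more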;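 also: per-cell ratio of nuclear to cytoplasmic median beta-catenin stain intensity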
#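 Test system: human HeLa cells, endogenous beta-catenin. Times: 24 h compound exposure, 37°C. Measured by: beta-catenin immunofluorescence imaging with DAPI.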
# NPY-Y1 PAM-ag – NPY-Y1 receptor potentiators or agonists, primary screen, cell-based | Neuropeptide Y receptor type 1 (Homo sapiens), P25929 | NPY-Y1 expressing cells, potentiator/agonist activation | activation, % at 3.6 µM | 220,000 compounds, 0.37% hits | AID 1304, 2008; in the data active = activation above about 33%, passing the limit was not always enough;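 also: cells stimulated with NPY at EC10 then isoproterenol at EC100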
# NPY-Y2 PAM-ag – NPY-Y2 potentiators or agonists, primary screen, cell-based; Neuropeptide Y receptor type 2 (Homo sapiens), P49146; cells expressing NPY-Y2, potentiator/agonist read-out; activation, % at 3.6 µM; 220,000 compounds, 0.45% hits; in the data active = activation above about 27%;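 also: cells stimulated with NPY near EC25 plus isoproterenol at EC100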
# NPY-Y2 antag – NPY-Y2 receptor antagonists, primary screen, cell-based. inhibition, % at 2.7 µM. Neuropeptide Y receptor type 2 (Homo sapiens), P49146. NPY-Y2 expressing cells, antagonist mode. 140,000 compounds, 0.99% hits
# NPY-Y1 ant conf – NPY-Y1 receptor antagonists, retest of hits, confirmation, HEK293-CNG cells, membrane potential fluorescence, triplicate; shares compounds with NPY Y1 blocker; cAMP; NPY challenge against isoproterenol-raised cAMP; inhibition, % at 3.6 µM; 1,200 compounds, 21% hits; AID 1254, 2008; in the data active = inhibition above about 20%
# NPY-Y2 antag ct – NPY-Y2 receptor antagonists, selectivity check, confirmation, counter-screen for NPY-Y1 antagonist project, HEK293-CNG cells, membrane potential fluorescence, triplicate. shares compounds with NPY Y1 blocker. antagonism; cells given NPY, then isoproterenol. inhibition, % at 3.6 µM. 1,200 compounds, 28% hits. AID 1255, 2008
# Hits are given with their value; 0 = inactive; - = not tested or not shown. A selection: hits, their analogues and other compounds. The true share with any hit is near 2.6%. Rule as the data show it, unless noted: active = inhibition above about 17%; inactive = the rest.
SMILES,MT stabilizer,NPY Y1 blocker,bCat nuc transl,NPY-Y1 PAM-ag,NPY-Y2 PAM-ag,NPY-Y2 antag,NPY-Y1 ant conf,NPY-Y2 antag ct
COC(=O)c1ccc(CSc2nc3c(c(=O)n2-c2ccc(F)cc2)SCC3)o1,0,21.4,0,0,0,0,0,0
CC1(C)C(CSc2nc3ccccc3[nH]2)C1(Cl)Cl (centres undefined),0,91.8,0,0,0,-,90.0,110.4
CN(C)S(=O)(=O)c1cccc(NC(=O)COC(=O)CNC(=O)c2ccccc2F)c1,-,-,0,0,0,-,-,-
Cc1cc(C)c2c(=O)[nH]c(=O)n(Cc3ccccc3)c2n1,0,0,0,0,0,0,-,-
CCOc1ccc(C(=O)OCn2nnc3ccccc3c2=O)cc1OC,0,0,0,0,0,0,-,-
Cc1noc(C)c1CSc1nc2[nH]ncc2c(=O)n1-c1ccccc1,25,21,0,0,0,0,0,0
CCOc1ccc(-n2cc(C(=O)Nc3cccc(OC)c3)c3cc(OC)c(OC)cc3c2=O)cc1,0,0,0,0,0,0,-,-
COc1ccc(-c2nc3ccccc3n2Cc2ccccc2)cc1,0,0,-,0,0,0,-,-
Cc1ccc(C)c(C(=O)CN2C3=NCCCN3c3ccccc32)c1,0,26,0,0,0,0,0,0
CCCCNC(=O)c1sc2nc(C)cc(COC)c2c1-n1cccc1,0,21,0,0,0,0,0,0
CCCCC12CN3CC(C)(CN(C1)C31C(=O)N(C)c3ccc(C)cc31)C2=O (centres undefined),0,21,0,0,0,0,0,0
COc1ccc(-n2nnnc2-c2cccc(OC)c2)cc1,18,24,0,0,0,0,0,29
CCN(CC)CCNC(=S)NC(=O)c1cn(-c2ccccc2)nc1-c1ccc(OC)cc1,0,26,0,0,0,-,0,32
Cc1cc(C(F)(F)F)nn1CC(=O)N1CCOCC1,0,0,0,0,0,0,-,-
Cc1nnc(SCC(=O)NC(=O)Nc2ccc3c(c2)OCCO3)s1,0,0,0,0,0,-,-,-
Cc1c(Cl)ccc2c(C(=O)NCCN3CCCCC3)cc(-c3ccccn3)nc12,0,25.3,0,0,0,-,0,28.5
COc1ccc(C2Nc3ccccc3C(=O)N2c2ccc(C)cc2)cc1Cn1nnc2ccccc21 (centres undefined),0,0,0,0,0,0,-,-
COc1ccccc1CNC(=O)c1c(N)n(CCCN2CCOCC2)c2nc3ccccc3nc12,0,23,0,0,0,0,0,0
CCOc1ccccc1CN1CCN(C/C=C/c2ccc(OC)cc2)CC1CCO (centres undefined),0,25,0,0,0,-,0,0
O=C1N(Cc2cccc(Cl)c2)C[C@@H]2C[C@@H](c3ccco3)N3CCC[C@@]123,0,21.9,0,0,0,-,0,0
O=C(N/N=C/c1ccc(F)cc1)c1ccccc1,0,0,0,0,0,-,-,-
CCOc1ccc(-n2c(SCC(N)=O)nc3c(c2=O)SCC3)cc1,0,0,-,0,0,0,-,-
COc1cccc(OCc2nc(-c3ccc(Br)o3)no2)c1,0,0,0,0,0,-,-,-
O=C(/C=C/c1ccc(Cl)cc1)NCCSc1ccccc1,0,29,0,0,0,0,20,43
N#Cc1nc(COc2ccc(Br)cc2)oc1NCCCn1ccnc1,0,26,0,0,0,0,0,0
SMILES,MT stabilizer,NPY Y1 blocker,bCat nuc transl,NPY-Y1 PAM-ag,NPY-Y2 PAM-ag,NPY-Y2 antag,NPY-Y1 ant conf,NPY-Y2 antag ct
CCn1c(=O)c(C(=O)CN(C)Cc2cccc(OC)c2OC)c(N)n(Cc2ccccc2)c1=O,0,0,0,0,0,0,-,-
O=C(Cn1c(C(=O)N2CCN(C3CCCCC3)CC2)cc2sccc21)c1ccccc1,0,22.5,0,0,0,0,0,0
Cc1ccc(S(=O)(=O)N2CCOCC2)cc1C(=O)NCc1cn2ccsc2n1,0,0,0,0,0,0,-,-
O=C(c1cnc2c(c1)COc1ccc(Cl)cc1-2)c1ccccc1O,0,22.0,0,0,0,0,0,0
COc1ccc(C2=NOC(C(=O)NCc3cccs3)C2)cc1OC (centres undefined),41.2,23.1,-,0,0,0,0,0
CSCCNCc1c(C(=O)N2CCOCC2)nc2c(C)cccn12,0,0,0,0,0,-,-,-
COCc1cc(C)nc2sc(C(=O)NN)c(-n3cccc3)c12,0,0,0,0,0,-,-,-
Cc1ccc(S(=O)(=O)N(C)c2ccc(OCC(=O)Nc3nnc(C4CC4)s3)cc2)cc1,0,0,0,0,0,-,-,-
COc1ccc2c(c1)C(C)=CC(C)(C)N2C(=O)CSc1nnc(-c2ccc(C)cc2)o1,0,23,0,0,0,0,0,0
O=C(NC1CCCCC1)C(c1ccncc1)N(Cc1ccc2c(c1)OCO2)C(=O)c1cnsn1 (centres undefined),0,25,0,0,0,0,28,0
O=C(O)c1cc2c(s1)-c1ccccc1CC2,0,21,0,0,0,0,0,0
COc1ccc([N+](=O)[O-])cc1N/C(=N/S(=O)(=O)c1ccccc1)c1ccccc1,0,0,0,0,0,-,-,-
COc1ccc(C2=NOC(C(=O)NCc3ccc(F)cc3)C2)cc1 (centres undefined),0,40.8,65.4,0,0,0,0,0
O=C(COC(=O)C1CCCCC1)Nc1ccc(S(=O)(=O)N2CCOCC2)cc1,0,0,0,0,0,-,-,-
CCOC(=O)C(=CNc1cc(C)nn1-c1ccc(Cl)cc1)C(=O)OCC,0,23.7,0,0,0,0,20.8,0
Cc1cc(C(=O)Cn2nc(C(=O)O)c3ccccc3c2=O)c(C)n1-c1ccc(F)cc1,0,22,0,0,0,0,0,0
Clc1ccc(-c2nnc3c4ccccc4nc(N4CCOCC4)n23)cc1Cl,0,21,0,0,0,0,0,0
O=C(OCc1cn(-c2ccc(Cl)cc2)nn1)c1ccccc1,0,20.6,0,0,0,0,0,0
Cc1ccccc1Cn1ccc(NC(=O)CCSc2nc(-c3ccco3)cc(C(F)(F)F)n2)n1,0,0,-,0,0,0,-,-
Cc1nc(CSc2nc3[nH]ncc3c(=O)n2-c2ccccc2)cs1,0,0,-,0,0,0,-,-
O=C(CC(=O)NC1CCCCC1)N/N=C/c1ccccc1F,0,0,0,0,0,-,-,-
Cc1cccc(C)c1N1CCN(C(=O)Cn2cncn2)CC1,0,0,0,0,0,-,-,-

# Screening results as filed in PubChem.
